Experimental data of several laboratories.
Compare with care: the assays were run in different laboratories.
rep methyltransferase: Replicase polyprotein 1ab, methyltransferase (rep, Severe acute respiratory syndrome coronavirus 2, UniProt P0DTD1)
FABP1: Fatty acid-binding protein, liver (FABP1, Homo sapiens, UniProt P07148)
rep main protease: Replicase polyprotein 1ab, main protease (rep, Severe acute respiratory syndrome coronavirus 2, UniProt P0DTD1)

Structure (SMILES) | target | observed | action | technique | setting | quantity | value
COc1ncc(-c2ccc3nccc(-c4ccnnc4)c3c2)cc1NS(=O)(=O)c1ccc(F)cc1F | rep methyltransferase | enzyme activity | inhibitor | – | – | IC50 | ~100 µM
CCOC(=O)c1ccc(OC(=O)CCCCCN=C(N)N)cc1 | Kallikrein-12 (Homo sapiens, UniProt Q9UKR0) | enzyme activity | inhibitor | – | – | IC50 | 0.0357 µM
CCNS(=O)(=O)C(F)(F)C(F)(F)C(F)(F)C(F)(F)C(F)(F)C(F)(F)C(F)(F)C(F)(F)F | FABP1 | ligand displacement | – | fluorescence | – | Kd | 16.6 µM
CC(=O)[C@@]1(O)CC[C@H]2[C@@H]3C[C@H](C)C4=CC(=O)C=C[C@]4(C)[C@@]3(F)[C@@H](O)C[C@@]21C | rep main protease | enzyme activity | inhibitor | – | – | IC50 | 60.6 µM
O=c1c(O)c(-c2ccc(O)cc2)oc2c(O)c(O)cc(O)c12 | rep main protease | enzyme activity | inhibitor | – | with preincubation | IC50 | < 10 µM
CC1CC(c2ccc(S(N)(=O)=O)cc2)=NN1c1ccc(C#N)c(Cl)c1 (centres unmarked) | rep methyltransferase | enzyme activity | inhibitor | – | – | IC50 | > 100 µM
NS(=O)(=O)C(F)(F)C(F)(F)C(F)(F)C(F)(F)C(F)(F)C(F)(F)C(F)(F)C(F)(F)F | FABP1 | ligand displacement | – | fluorescence | – | Kd | 5.87 µM
O=C(O)c1cc(O)c(O)c(O)c1 | rep main protease | binding | – | MST | – | Kd | 3.95 µM
CC1(C)O[C@@H]2C[C@H]3[C@@H]4CCC5=CC(=O)C=C[C@]5(C)[C@H]4[C@@H](O)C[C@]3(C)[C@]2(C(=O)CO)O1 | rep main protease | enzyme activity | inhibitor | – | – | IC50 | 71.4 µM
CN1C(=O)/C(=N\Nc2ncc(-c3cc4ccccc4oc3=O)s2)c2cc(Cl)ccc21 | Alpha-glucosidase MAL12 (MAL12, Saccharomyces cerevisiae S288c, UniProt P53341) | enzyme activity | inhibitor | absorbance | – | IC50 | 112 µM
COc1cc2c(cc1OC)CN(CCc1ccc(NC(=O)c3cccc4c(=O)c5cccc(OC)c5[nH]c34)cc1)CC2 | Histamine H2 receptor (HRH2, Homo sapiens, UniProt P25021) | cell-free assay | – | – | – | Ki | 1.1 µM
